Here are results for 2 compounds from ChEMBL document CHEMBL4011632, “Design, Synthesis, and Evaluation of Thiazolidine-2,4-dione Derivatives as a Novel Class of Glutaminase Inhibitors” (J Med Chem, 2017).

A short description of series [1]: Volume of distribution at steady state in Sprague-Dawley rat at 0.1 mg/kg, iv by HPLC-MS analysis. In kind it is ADME, organism-based. The note with it: in vivo, read-out: Vdss. A digest of the protocol: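 Male rats (330−380 g, 9−10 weeks old), quarantined 1 week, jugular-vein cannula implanted 1 day before dosing; n = 3. Single iv dose in DMA/PEG400 (20%/80%, v/v). Blood (100 μL) was drawn via cannula at 0, 2, 5, 15, 30 min and 1, 2, 4, 6, 8, 24 h and kept on ice. Plasma was analysed by HPLC−MS/MS. Vss came from noncompartmental analysis.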

Series [2] concerns Mus musculus. Kind of series: Toxicity in BALB/CAnN.Cg-Foxn1nu/CrlNarl mouse xenografted with human Aspc-1 cells assessed as loss in body weight at 50 mg/kg, ip once daily administered for 5 days followed by 2 days without dosing for 43 days relative to control. In kind it is organism-based, BALB/C. The note with it: in vivo. (A xenograft is tissue or cells of one species grown in another, often human tumour cells in immunodeficient mice.)

Series [3] can be described thus: Total clearance in Sprague-Dawley rat at 0.1 mg/kg, iv by HPLC-MS analysis. It is filed as ADME, organism-based. The note with it: in vivo. The procedure, abridged:
(§1)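 Male rats (330−380 g, 9−10 weeks old), jugular-vein cannulated 1 day before dosing, n = 3. Dosed iv in DMA/PEG400 (20%/80%, v/v) or po in 1% CMC/0.5% Tween-80. Blood (100 μL) drawn at 0, 2 min, 5 min (iv only), 15 and 30 min, and 1, 2, 4, 6, 8 and 24 h. Plasma measured by LC-MS/MS; parameters from noncompartmental analysis.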

The nature of series [4]: AUC (0 to infinity) in Sprague-Dawley rat at 0.1 mg/kg, iv by HPLC-MS analysis. It is filed as ADME, organism-based. Further details: dose 0.1 mg/kg, time infinity, route intravenous. The note with it: in vivo. The procedure, abridged:
as §1

Series [5] in a line: Oral bioavailability in Sprague-Dawley rat at 1 mg/kg by HPLC-MS analysis. The note with it: in vivo. It is filed as ADME, organism-based. The procedure, abridged:
as §1

A short description of series [6]: Tmax in Sprague-Dawley rat at 1 mg/kg, po by HPLC-MS analysis. In kind it is ADME, organism-based. The note with it: in vivo. A digest of the protocol:
as §1

Series [7] in a line: Cmax in Sprague-Dawley rat at 1 mg/kg, po by HPLC-MS analysis. In kind it is ADME, organism-based. The note with it: in vivo. Further details: dose 1 mg/kg, route oral. The procedure, abridged:
as §1

Series [8] is described as follows: AUC (0 to infinity) in Sprague-Dawley rat at 1 mg/kg, po by HPLC-MS analysis. Further details: dose 1 mg/kg, route oral, time infinity. The note with it: in vivo. In kind it is ADME, organism-based. A digest of the protocol:
as §1

For series [9], the system named is Mus musculus. Kind of series: Toxicity in BALB/CAnN.Cg-Foxn1nu/CrlNarl mouse xenografted with human Aspc-1 cells assessed as loss in body weight at 25 mg/kg, ip once daily administered for 5 days followed by 2 days without dosing for 43 days relative to control. In kind it is organism-based, BALB/C. The note with it: in vivo.
The test system of series [10] is ASPC1. The series is described as follows: Antitumor activity against human Aspc-1 cells xenografted in Balb/cAnN.Cg-Foxn1nu/CrlNarl mouse assessed as tumor growth inhibition at 50 mg/kg, ip once daily administered for 5 days followed by 2 days without dosing for 43 days relative to control. It is filed as functional. To be noted: read-out: TGI. The procedure, abridged: (§2)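 Male nude mice (7−8 weeks, 18−22 g) received 4.5 × 10^6 AsPC-1 cells sc in the right flank, in HBSS mixed 1:1 with Matrigel. Mice were randomized once mean tumor reached ~100 mm3 (day 1). Dosing was ip once daily, 5 days on/2 days off, with 2% DMSO/PBS as vehicle. Tumors were measured twice weekly, V = ab²/2. %TGI = [1 − ((Tt − T0)/(Ct − C0))] × 100 from median volumes; Student's t test.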

In series [11] the target is T1, Glutaminase liver isoform, mitochondrial (Homo sapiens) (UniProt Q9UI32).
T1 sequence (whole entry): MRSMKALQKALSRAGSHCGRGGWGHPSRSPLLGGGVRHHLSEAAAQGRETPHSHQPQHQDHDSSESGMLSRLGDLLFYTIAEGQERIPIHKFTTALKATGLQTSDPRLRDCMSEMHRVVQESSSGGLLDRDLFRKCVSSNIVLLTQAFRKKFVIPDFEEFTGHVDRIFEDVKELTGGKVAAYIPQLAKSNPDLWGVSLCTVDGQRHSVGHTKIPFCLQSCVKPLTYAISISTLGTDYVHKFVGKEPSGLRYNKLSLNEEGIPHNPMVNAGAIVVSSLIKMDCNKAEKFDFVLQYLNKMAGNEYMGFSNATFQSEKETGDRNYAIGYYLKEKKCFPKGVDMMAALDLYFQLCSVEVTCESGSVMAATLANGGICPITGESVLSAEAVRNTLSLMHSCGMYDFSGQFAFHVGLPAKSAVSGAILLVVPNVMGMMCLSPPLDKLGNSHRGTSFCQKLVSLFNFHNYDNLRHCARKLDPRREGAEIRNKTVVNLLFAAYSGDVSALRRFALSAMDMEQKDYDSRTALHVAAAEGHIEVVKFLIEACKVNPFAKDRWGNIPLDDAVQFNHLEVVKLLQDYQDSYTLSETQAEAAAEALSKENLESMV
The series is described as follows: Inhibition of human GLS2 in GLS1 deficient human Aspc-1 cells assessed as decrease in cellular glutamate production at 3.13 to 100 uM after 4 hrs by amplex red glutamic acid assay. The procedure, abridged:
(§3)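 GLS-knockout AsPC-1 cells made with GLS-KO ZFN mRNA, single-cell cloned, and grown in glutamine-free RPMI 1640 with 10% FBS. Cells seeded at 30 000/well and grown 24 h at 37 °C. Treated 4 h with 1% DMSO vehicle or 3.13−100 μM inhibitor, washed with PBS, and lysed in NP-40 buffer (4 °C, 20 min). Lysate glutamate measured by Amplex Red. Three independent experiments in duplicate.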

Series [12] relates to ASPC1. Kind of series: Antitumor activity against human Aspc-1 cells xenografted in Balb/cAnN.Cg-Foxn1nu/CrlNarl mouse assessed as tumor growth inhibition at 25 mg/kg, ip once daily administered for 5 days followed by 2 days without dosing for 68 days relative to control. In kind it is functional. To be noted: read-out: TGI. A digest of the protocol: as §2
In series [13] the target is Glutaminase 1/2 (Homo sapiens) (UniProt O94925+Q9UI32). The note with it: 3.13 to 100 uM.
Chain of Glutaminase 1/2 (Homo sapiens) (O94925 whole entry, looked up, one chain of several): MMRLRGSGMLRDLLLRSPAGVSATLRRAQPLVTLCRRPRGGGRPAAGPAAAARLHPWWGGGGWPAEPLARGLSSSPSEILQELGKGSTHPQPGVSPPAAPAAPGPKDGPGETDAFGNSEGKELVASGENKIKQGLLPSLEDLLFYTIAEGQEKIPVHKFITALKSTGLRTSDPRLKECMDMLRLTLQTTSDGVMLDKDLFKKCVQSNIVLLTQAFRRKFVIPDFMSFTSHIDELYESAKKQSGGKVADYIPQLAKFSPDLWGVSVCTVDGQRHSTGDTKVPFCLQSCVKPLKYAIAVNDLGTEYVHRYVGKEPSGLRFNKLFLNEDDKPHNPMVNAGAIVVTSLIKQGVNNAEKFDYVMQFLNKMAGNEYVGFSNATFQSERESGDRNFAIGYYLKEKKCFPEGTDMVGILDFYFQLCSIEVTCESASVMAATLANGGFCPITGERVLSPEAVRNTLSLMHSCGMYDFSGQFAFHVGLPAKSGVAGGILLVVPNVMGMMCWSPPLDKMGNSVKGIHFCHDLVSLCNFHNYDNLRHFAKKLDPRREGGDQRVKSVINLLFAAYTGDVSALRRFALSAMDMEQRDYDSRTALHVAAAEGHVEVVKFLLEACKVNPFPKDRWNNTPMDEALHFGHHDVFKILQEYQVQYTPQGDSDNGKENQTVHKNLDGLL
Series [14] has as its system ASPC1. Kind of series: Antitumor activity against human Aspc-1 cells xenografted in Balb/cAnN.Cg-Foxn1nu/CrlNarl nude mouse assessed as tumor growth inhibition at 50 mg/kg, ip once daily administered for 5 days followed by 2 days without dosing for 68 days relative to control. In kind it is functional. To be noted: read-out: TGI. The procedure, abridged: as §2
Series [15] deals with Mus musculus. The series is described as follows: Toxicity in BALB/CAnN.Cg-Foxn1nu/CrlNarl mouse xenografted with human Aspc-1 cells assessed as loss in body weight at 25 to50 mg/kg, ip once daily administered for 5 days followed by 2 days without dosing for 68 days relative to control. It is filed as organism-based, BALB/C. The note with it: in vivo, 1632 h.
Series [16] in a line: AUC (0 to infinity) in Sprague-Dawley rat at 2 mg/kg, iv by HPLC-MS analysis. In kind it is ADME, organism-based. Set-up: dose 2 mg/kg, route intravenous, time infinity. To be noted: in vivo. A digest of the protocol: as §1
The nature of series [17]: Terminal half life in Sprague-Dawley rat at 2 mg/kg, iv by HPLC-MS analysis. It is filed as ADME, organism-based. The note with it: in vivo, read-out: beta t1/2 (converted). A digest of the protocol: as §1
Series [18] can be described thus: Total clearance in Sprague-Dawley rat at 2 mg/kg, iv by HPLC-MS analysis. In kind it is ADME, organism-based. To be noted: in vivo. A digest of the protocol: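 Male rats (330−380 g, 9−10 weeks old), jugular-vein cannulated 1 day before dosing, n = 3. Dosed iv in DMA/PEG400 (20%/80%, v/v) or po in 1% CMC/0.5% Tween-80. Plasma measured by LC-MS/MS; parameters from noncompartmental analysis.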

In series [19] the target is T1, Glutaminase liver isoform, mitochondrial (Homo sapiens). Kind of series: Inhibition of human GLS2 in GLS1 deficient human Aspc-1 cells assessed as decrease in cellular glutamate production after 4 hrs by amplex red glutamic acid assay. The procedure, abridged:
as §3

Structures are written as SMILES. The source made the active and inactive calls. The calls are words filed in the database; no cut-off is given here.

Broadly, the clearance is the volume of plasma or blood freed of the substance per unit of time. Low readings indicate inefficient removal, high ones efficient removal. By AUC(0-inf) is commonly meant the area under the concentration-time curve extrapolated to infinity. The low end stands for low exposure, the high end for high exposure. The bioavailability is the share of a dose that reaches the circulation, judged against a reference dose that is usually intravenous. Usually Tmax stands for the time at which the peak concentration occurs. What is called Cmax is the highest concentration seen after dosing. With `Cc1cc(/C=C2\SC(=O)NC2=O)c(C)n1-c1ccc(-c2ccc(/C=C3\SC(=O)NC3=O)cc2)cc1`, the Vd in series [1] came to 0.4 L/kg. The Activity in the series with Mus musculus [2] and with Mus musculus [9] was > 10% each time. Besides, the clearance in series [3] was determined as 0.024 L/h/kg. Besides, the AUC(0-inf) is 3.41 µg·h/mL in series [4] and 0.222 µg·h/mL in series [8]. This compound also showed a bioavailability in series [5] of 1%. Also, the Tmax in [6] was found to be 4 h. The Cmax in series [7] worked out at 0.0166 µg/mL. The inhibition in vivo at 50 mg/kg in the series with ASPC1 [10] was 64%.
As to `O=C1NC(=O)/C(=C/c2ccc(-c3ccc(-n4c(-c5cccs5)cc(/C=C5\SC(=O)NC5=O)c4-c4cccs4)cc3)cc2)S1`, the inhibition entry in [11] and in series [13] was “Active” in each case. Besides, the inhibition in vivo at 25 mg/kg in the series on ASPC1 [12] turned out to be 2.3%. The inhibition in vivo at 50 mg/kg with ASPC1 [14] was found to be 49%. For the same compound, the Activity with Mus musculus [15] is listed as > 10%. For the same compound, in series [16], the AUC(0-inf) was 43.6 µg·h/mL. The half-life in [17] is 5 h. Also, in [18], the clearance came out at 0.054 L/h/kg. Besides, in series [19], the inhibition entry was “Dose-dependent effect”.
